From publication PMC4118675 (Chembiochem : a European journal of chemical biology, 2014)
Entries after “also recorded” stand apart in the source; their conditions may differ.

Legend:
FGF signaling = assay: FGF reporter activation in Tg; type: in vivo, zebrafish; conditions: for in vivo FGF hyperactivation activity (in words): Tg(dusp6:EGFP)pt6 embryos, SAR statement relative to 1
Procedure, shortened: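 Compound was added from 100X DMSO stocks (1% DMSO final). Time course was imaged hourly for 6 h; dose-response was read at 5 h. Embryos were anaesthetised with MS222 (40 μg/ml) and imaged at 4X (488/525 nm).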

human c-Myc-DUSP6 = molecular target: T1, human c-Myc-DUSP6 (Homo sapiens, UniProt Q16828); assay: Chemical complementation assay for DUSP6; type: cell-based
T1 sequence (Q16828 1-381): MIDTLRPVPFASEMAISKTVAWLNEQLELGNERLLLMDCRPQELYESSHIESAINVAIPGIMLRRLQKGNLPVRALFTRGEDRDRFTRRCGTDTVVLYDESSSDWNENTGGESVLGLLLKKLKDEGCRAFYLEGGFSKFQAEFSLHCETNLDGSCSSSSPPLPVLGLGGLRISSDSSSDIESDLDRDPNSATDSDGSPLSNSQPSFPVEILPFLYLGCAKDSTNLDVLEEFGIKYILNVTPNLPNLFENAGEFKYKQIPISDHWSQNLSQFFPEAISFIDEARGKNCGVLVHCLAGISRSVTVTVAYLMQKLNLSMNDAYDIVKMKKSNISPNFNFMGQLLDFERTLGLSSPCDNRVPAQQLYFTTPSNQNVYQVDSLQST
Procedure, shortened: (§1)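 Human c-Myc-tagged DUSP1 (in pcDNA3.1) or DUSP6 (in pSG5) transfected into HeLa cells, which were grown in DMEM with 10% FBS at 37 °C and 5% CO2. At 48 h, quadruplicate wells got a 15 min treatment with ten two-fold dilutions, then TPA (500 ng/ml) for 15 min. Cells were immunostained for pERK and c-Myc. IC50 came from a four-parameter logistic fit of KS values versus concentration.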

human c-Myc-DUSP1 = molecular target: T2, human c-Myc-DUSP1 (Homo sapiens, UniProt P28562); assay: Chemical complementation assay for DUSP1; type: cell-based
T2 sequence (P28562 1-367): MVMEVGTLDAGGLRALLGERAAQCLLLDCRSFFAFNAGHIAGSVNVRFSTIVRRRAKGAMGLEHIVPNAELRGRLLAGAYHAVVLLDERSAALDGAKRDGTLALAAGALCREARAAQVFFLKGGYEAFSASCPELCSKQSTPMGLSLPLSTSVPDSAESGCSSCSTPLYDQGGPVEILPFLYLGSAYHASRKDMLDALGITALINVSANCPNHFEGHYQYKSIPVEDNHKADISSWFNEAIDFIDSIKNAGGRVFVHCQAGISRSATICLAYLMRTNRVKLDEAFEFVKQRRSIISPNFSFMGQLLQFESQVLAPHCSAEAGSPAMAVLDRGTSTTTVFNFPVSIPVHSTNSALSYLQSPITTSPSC
Procedure, shortened: as §1

zebrafish embryos = assay: Hatching study in zebrafish embryos; type: in vivo; conditions: 6 hour exposure followed by washout; for embryos hatched (in words): exposure at their EC50 (1: 10 μM, 7: 5 μM)
[1] = system: Recombinant His-tagged Dusp6; assay: In vitro OMFP phosphatase assay, ERK2 induced activation of DUSP6; type: biochemical; conditions: 100 μM compound, with recombinant ERK2, OMFP substrate
Procedure, shortened: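 Recombinant His-tagged Dusp6 (250 ng), expressed in bacteria, was preincubated with 100 μM test compound. Recombinant ERK2 (210 ng) was added, then OMFP substrate (100 μM). Fluorescence (485/525 nm) was read every 10 min for 1 h at room temperature. Percent inhibition was taken at 10 min, within the linear range, from three independent experiments (mean ± SD). Vanadate was the positive control; one-way ANOVA with Tukey post hoc test.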

DUSP = conditions: bacterially produced recombinant protein, no ERK; cited from earlier work
EA.hy926 cells = assay: Cytotoxicity in cultured EA.hy926 cells; type: cell-based; conditions: six hours, concentrations up to 50 μM
Procedure, shortened: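 EA.hy926 endothelial hybridoma cells were kept in DMEM with 10% FBS and 2 mM glutamine, plated at 10,000/well and allowed to attach overnight. They were exposed for 6 h to five-point 1/3 dilution gradients, with phenylarsine oxide as positive control. Live cells were stained with propidium iodide (1 μg/ml) and Hoechst 33342 (10 μg/ml), then imaged. Scored per field: nuclei count, nuclear condensation, % PI-positive cells.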

[2] = HeLa chemical complementation assay

Compound: O=C1C(=Cc2ccc(Cl)cc2)C(NC2CCCCC2)c2ccccc21 (stereo not shown) [Compound 15]
- in vivo FGF hyperactivation activity (in words) (FGF signaling): did not substantially change activity compared to 1

Compound: COc1ccc(/C=C2/C(=O)c3ccccc3C2N2CCOCC2)cc1 (stereo not shown) [Compound 24]
- in vivo FGF hyperactivation activity (in words) (FGF signaling): inactive; also recorded: abolished the activity
- DUSP6 inhibition in mammalian cells (in words) (human c-Myc-DUSP6; [2]): lacked antiphosphatase activity
- DUSP1 inhibition in mammalian cells (in words) (human c-Myc-DUSP1; [2]): lacked antiphosphatase activity

Compound: O=C1/C(=C/c2ccccc2)C(NC2CCCCC2)c2ccccc21 (stereo not shown) [Compound 1, (E)-2-benzylidene-3-(cyclohexylamino)-2,3-dihydro-1H-inden-1-one]
- time at which GFP expression reached a maximum (FGF signaling; 20 μM, 24 hpf embryos, stable for an additional hour): 5 h
- concentration of maximal FGF reporter activation (FGF signaling; 5 hour time point, declined at higher concentrations): 20 µM
- IC50 (human c-Myc-DUSP6): 13.3 ± 1.8 µM
- IC50 (human c-Myc-DUSP1): 8 ± 0.6 µM
- embryos hatched (in words) (zebrafish embryos): no embryos hatched
- suppression of ERK-stimulated activation of DUSP6 (in words) [1]: significantly suppressed activation of DUSP6
- antiphosphatase activity in traditional biochemical assay (in words) (DUSP): lacked antiphosphatase activity

Compound: O=C1C(=Cc2ccccc2)C(Nc2ccccc2)c2ccccc21 (stereo not shown) [Compound 4]
- in vivo FGF hyperactivation activity (in words) (FGF signaling): abolished activity

Compound: O=C1C(=Cc2ccc(Cl)c(Cl)c2)C(NC2CCCCC2)c2ccccc21 (stereo not shown) [Compound 16]
- in vivo FGF hyperactivation activity (in words) (FGF signaling): did not substantially change activity compared to 1

Compound: O=C1/C(=C/c2ccccc2)C(N2CCOCC2)c2ccccc21 (stereo not shown) [Compound 7]
- in vivo FGF hyperactivation activity (in words) (FGF signaling): maximal activity
- embryos hatched (in words) (zebrafish embryos): no embryos hatched
- suppression of ERK-stimulated activation of DUSP6 (in words) [1]: significantly suppressed activation of DUSP6

Compound: OC1C(=Cc2ccccc2)C(NC2CCCCC2)c2ccccc21 (stereo not shown) [Compound 31, 2-benzylidene-3-cyclohexylaminoindan-1-ol]
- in vivo FGF hyperactivation activity (in words) (FGF signaling): abolished activity
- suppression of ERK-stimulated activation of DUSP6 (in words) [1]: insignificant

Compound: O=C1/C(=C/c2ccccc2)C(NC2CCCCC2)c2cc(Br)ccc21 (stereo not shown) [Compound 19]
- in vivo FGF hyperactivation activity (in words) (FGF signaling): tolerated
- embryos hatched by 56 hpf (zebrafish embryos; 20 μM (two times the EC50 for FGF activation)): 100%
- cellular toxicity (in words) (EA.hy926 cells): devoid of cellular toxicity
- suppression of ERK-stimulated activation of DUSP6 (in words) [1]: significantly suppressed activation of DUSP6
